≈ marks a conversion by molar mass, not a printed value.
How the values were obtained:
Staphylococcus aureus [1] = assay: Antimicrobial activity against Staphylococcus aureus after 24 hrs by micro-dilution susceptibility method; format: functional
Outline: (§1)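 Broth microdilution in Müller-Hinton broth against S. aureus IFO 3060, B. subtilis IFO 3007, E. coli IFO 3301 and P. aeruginosa IFO 3448. These are the same standard strains used in the disc-diffusion primary screen. Compounds were solubilized in DMSO. MIC recorded as the minimal inhibitory concentration.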

Staphylococcus aureus [2] = assay: Antimicrobial activity against Staphylococcus aureus at 200 ug after 24 hrs by agar disc diffusion method; format: functional; settings: read-out: DIZ
Bacillus subtilis [3] = assay: Antimicrobial activity against Bacillus subtilis after 24 hrs by micro-dilution susceptibility method; format: functional; outline: as §1
Bacillus subtilis [4] = assay: Antimicrobial activity against Bacillus subtilis at 200 ug after 24 hrs by agar disc diffusion method; format: functional; settings: read-out: DIZ
Micrococcus luteus [5] = assay: Antimicrobial activity against Micrococcus luteus at 200 ug after 24 hrs by agar disc diffusion method; format: functional; settings: read-out: DIZ
Pseudomonas aeruginosa [6] = assay: Antimicrobial activity against Pseudomonas aeruginosa at 200 ug after 24 hrs by agar disc diffusion method; format: functional; settings: read-out: DIZ
Escherichia coli [7] = assay: Antimicrobial activity against Escherichia coli at 200 ug after 24 hrs by agar disc diffusion method; format: functional; settings: read-out: DIZ
Dihydrofolate reductase = target: T1, Dihydrofolate reductase (Bos taurus, UniProt P00376); assay: Inhibition of bovine DHFR after 2 mins by spectrophotometry
T1 sequence (P00376 whole entry): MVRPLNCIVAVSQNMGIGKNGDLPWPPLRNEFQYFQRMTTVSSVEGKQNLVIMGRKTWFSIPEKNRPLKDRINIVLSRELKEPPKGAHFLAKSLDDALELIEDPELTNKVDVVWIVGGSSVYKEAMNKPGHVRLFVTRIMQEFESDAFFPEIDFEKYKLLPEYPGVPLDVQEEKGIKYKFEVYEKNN

Micrococcus luteus [8] = assay: Antimicrobial activity against Micrococcus luteus after 24 hrs by micro-dilution susceptibility method; format: functional
Outline: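 MIC by broth microdilution in Müller-Hinton broth against M. luteus IFO 3232, the same strain used in the disc-diffusion primary screen.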

Pseudomonas aeruginosa [9] = assay: Antimicrobial activity against Pseudomonas aeruginosa after 24 hrs by micro-dilution susceptibility method; format: functional; outline: as §1
Escherichia coli [10] = assay: Antimicrobial activity against Escherichia coli after 24 hrs by micro-dilution susceptibility method
SN12C = assay: Cytotoxicity against human SN12C cells at 10 uM after 48 hrs by coulter counter analysis; format: functional; settings: read-out: GI
CCRF-CEM = assay: Cytotoxicity against human CCRF-CEM cells at 10 uM after 48 hrs by coulter counter analysis; format: functional; settings: read-out: GI
UACC-62 = assay: Cytotoxicity against human UACC62 cells at 10 uM after 48 hrs by coulter counter analysis; format: functional; settings: UACC-62, 48 h, read-out: GI
PC-3 = assay: Cytotoxicity against human PC3 cells at 10 uM after 48 hrs by coulter counter analysis; format: functional; settings: PC-3, 48 h, read-out: GI
MDA-MB-435 = assay: Cytotoxicity against human MDA-MB-435 cells at 10 uM after 48 hrs by coulter counter analysis; format: functional; settings: MDA-MB-435, 48 h, read-out: GI
[11] = Cytotoxicity against human NCI-ADR-RES cells at 10 uM after 48 hrs by coulter counter analysis; format: functional; settings: read-out: GI
SK-MEL-5 = assay: Cytotoxicity against human SK-MEL-5 cells at 10 uM after 48 hrs by coulter counter analysis; format: functional; settings: SK-MEL-5, 48 h, read-out: GI
SNB-75 = assay: Cytotoxicity against human SNB75 cells at 10 uM after 48 hrs by coulter counter analysis; format: functional; settings: SNB-75, 48 h, read-out: GI
RPMI-8226 = assay: Cytotoxicity against human RPMI8226 cells at 10 uM after 48 hrs by coulter counter analysis; format: functional; settings: RPMI-8226, 48 h, read-out: GI
SNB-19 = assay: Cytotoxicity against human SNB19 cells at 10 uM after 48 hrs by coulter counter analysis; format: functional; settings: SNB-19, 48 h, read-out: GI
SR = assay: Cytotoxicity against human SR cells at 10 uM after 48 hrs by coulter counter analysis; format: functional; settings: read-out: GI
SF-295 = assay: Cytotoxicity against human SF295 cells at 10 uM after 48 hrs by coulter counter analysis; format: functional; settings: SF-295, 48 h, read-out: GI
MCF7 = assay: Cytotoxicity against human MCF7 cells at 10 uM after 48 hrs by coulter counter analysis; format: functional; settings: MCF7, 48 h, read-out: GI
UO-31 = assay: Cytotoxicity against human UO31 cells at 10 uM after 48 hrs by coulter counter analysis; format: functional; settings: UO-31, 48 h, read-out: GI
LOX IMVI = assay: Cytotoxicity against human LOXIMVI cells at 10 uM after 48 hrs by coulter counter analysis; format: functional; settings: read-out: GI
T47D = assay: Cytotoxicity against human T47D cells at 10 uM after 48 hrs by coulter counter analysis; format: functional; settings: read-out: GI
RXF 393 = assay: Cytotoxicity against human RXF393 cells at 10 uM after 48 hrs by coulter counter analysis; format: functional; settings: RXF 393, 48 h, read-out: GI
[12] = Cytotoxicity against human EKVX cells at 10 uM after 48 hrs by coulter counter analysis; format: functional; settings: read-out: GI
MDA-MB-231 = assay: Cytotoxicity against human MDA-MB-231 cells at 10 uM after 48 hrs by coulter counter analysis; format: functional; settings: MDA-MB-231, 48 h, read-out: GI
MOLT-4 = assay: Cytotoxicity against human MOLT4 cells at 10 uM after 48 hrs by coulter counter analysis; format: functional; settings: MOLT-4, 48 h, read-out: GI
NCI-H23 = assay: Cytotoxicity against human NCI-H23 cells at 10 uM after 48 hrs by coulter counter analysis; format: functional; settings: NCI-H23, 48 h, read-out: GI
HL-60(TB) = assay: Cytotoxicity against human HL-60(TB) cells at 10 uM after 48 hrs by coulter counter analysis; format: functional; settings: HL-60, 48 h, read-out: GI
NCI-H226 = assay: Cytotoxicity against human NCI-H226 cells at 10 uM after 48 hrs by coulter counter analysis; format: functional; settings: NCI-H226, 48 h, read-out: GI
IGROV-1 = assay: Cytotoxicity against human IGROV1 cells at 10 uM after 48 hrs by coulter counter analysis; format: functional; settings: IGROV-1, 48 h, read-out: GI
A549 = assay: Cytotoxicity against human A549/ATCC cells at 10 uM after 48 hrs by coulter counter analysis; format: functional; settings: A549, 48 h, read-out: GI
OVCAR-4 = assay: Cytotoxicity against human OVCAR4 cells at 10 uM after 48 hrs by coulter counter analysis; format: functional; settings: OVCAR-4, 48 h, read-out: GI
NCI-H522 = assay: Cytotoxicity against human NCI-H522 cells at 10 uM after 48 hrs by coulter counter analysis; format: functional; settings: NCI-H522, 48 h, read-out: GI
Hs-578T = assay: Cytotoxicity against human Hs578T cells at 10 uM after 48 hrs by coulter counter analysis; format: functional; settings: read-out: GI
A498 = assay: Cytotoxicity against human A498 cells at 10 uM after 48 hrs by coulter counter analysis; format: functional; settings: A498, 48 h, read-out: GI
CAKI-1 = assay: Cytotoxicity against human Caki1 cells at 10 uM after 48 hrs by coulter counter analysis; format: functional; settings: CAKI-1, 48 h, read-out: GI
Malme-3M = assay: Cytotoxicity against human MALME-3M cells at 10 uM after 48 hrs by coulter counter analysis; format: functional; settings: read-out: GI

`CCOC(=O)c1nc(N)sc1Sc1nc2ccc(C)cc2c(=O)n1Cc1ccccc1` gave an MIC (Staphylococcus aureus [1]) of 2 µg/mL (≈ 4.42 µM), a zone of inhibition at 200 µg/disc (Staphylococcus aureus [2]) of 24 mm and an MIC (Bacillus subtilis [3]) of 2 µg/mL (≈ 4.42 µM). The zone of inhibition at 200 µg/disc (Bacillus subtilis [4]) was 26 mm, the zone of inhibition at 200 µg/disc (Micrococcus luteus [5]) was 20 mm and the zone of inhibition at 200 µg/disc (Pseudomonas aeruginosa [6]) was 18 mm. It also gave a zone of inhibition at 200 µg/disc (Escherichia coli [7]) of 24 mm, an IC50 (Dihydrofolate reductase) of 4000 nM and an MIC (Micrococcus luteus [8]) of 4 µg/mL (≈ 8.84 µM). It also gave an MIC (Pseudomonas aeruginosa [9]) of 4 µg/mL (≈ 8.84 µM) and an MIC (Escherichia coli [10]) of 2 µg/mL (≈ 4.42 µM).

Work on `COc1cc2nc(Sc3cnc(N)s3)n(-c3ccccc3)c(=O)c2cc1OC` yielded an inhibition of growth at 10 µM (SN12C) of less than 10%, an inhibition of growth at 10 µM (CCRF-CEM) of less than 10% and an inhibition of growth at 10 µM (UACC-62) of less than 10%. For the same compound, the MIC (Staphylococcus aureus [1]) was 8 µg/mL (≈ 19.4 µM), the inhibition of growth at 10 µM (PC-3) was 12% and the inhibition of growth at 10 µM (MDA-MB-435) was less than 10%. The inhibition of growth at 10 µM [11] was less than 10%, the inhibition of growth at 10 µM (SK-MEL-5) was less than 10% and the inhibition of growth at 10 µM (SNB-75) was less than 10%. For the same compound, the zone of inhibition at 200 µg/disc (Staphylococcus aureus [2]) was 18 mm, the inhibition of growth at 10 µM (RPMI-8226) was 12.5% and the inhibition of growth at 10 µM (SNB-19) was less than 10%. The inhibition of growth at 10 µM (SR) was 14.8%, the inhibition of growth at 10 µM (SF-295) was less than 10% and the MIC (Bacillus subtilis [3]) was 4 µg/mL (≈ 9.7 µM). The inhibition of growth at 10 µM (MCF7) was less than 10%, the zone of inhibition at 200 µg/disc (Bacillus subtilis [4]) was 20 mm and the zone of inhibition at 200 µg/disc (Micrococcus luteus [5]) was 16 mm. For the same compound, the zone of inhibition at 200 µg/disc (Pseudomonas aeruginosa [6]) was 14 mm, the zone of inhibition at 200 µg/disc (Escherichia coli [7]) was 18 mm and the inhibition of growth at 10 µM (UO-31) was 22.2%. The inhibition of growth at 10 µM (LOX IMVI) was less than 10%, the inhibition of growth at 10 µM (T47D) was less than 10% and the inhibition of growth at 10 µM (RXF 393) was less than 10%. The inhibition of growth at 10 µM [12] was 12.7%, the inhibition of growth at 10 µM (MDA-MB-231) was 18.6% and the IC50 (Dihydrofolate reductase) was 500 nM. For the same compound, the inhibition of growth at 10 µM (MOLT-4) was less than 10%, the inhibition of growth at 10 µM (NCI-H23) was less than 10% and the inhibition of growth at 10 µM (HL-60(TB)) was less than 10%. The inhibition of growth at 10 µM (NCI-H226) was less than 10%, the MIC (Micrococcus luteus [8]) was 4 µg/mL (≈ 9.7 µM) and the inhibition of growth at 10 µM (IGROV-1) was 13%. The inhibition of growth at 10 µM (A549) was less than 10%, the inhibition of growth at 10 µM (OVCAR-4) was less than 10% and the inhibition of growth at 10 µM (NCI-H522) was less than 10%. For the same compound, the inhibition of growth at 10 µM (Hs-578T) was less than 10%, the MIC (Escherichia coli [10]) was 4 µg/mL (≈ 9.7 µM) and the inhibition of growth at 10 µM (A498) was less than 10%. For the same compound, the inhibition of growth at 10 µM (CAKI-1) was 17.8% and the inhibition of growth at 10 µM (Malme-3M) was less than 10%.
